# Key:
# Assay type in all cases: cell-based
# Adenosine receptor A3 = target: T1, Adenosine receptor A3 (Homo sapiens, UniProt P0DMS8); assay: Displacement of [3H]MRE3008F20 from human adenosine A3 receptor expressed in CHO cells
# T1 sequence (P0DMS8 whole entry): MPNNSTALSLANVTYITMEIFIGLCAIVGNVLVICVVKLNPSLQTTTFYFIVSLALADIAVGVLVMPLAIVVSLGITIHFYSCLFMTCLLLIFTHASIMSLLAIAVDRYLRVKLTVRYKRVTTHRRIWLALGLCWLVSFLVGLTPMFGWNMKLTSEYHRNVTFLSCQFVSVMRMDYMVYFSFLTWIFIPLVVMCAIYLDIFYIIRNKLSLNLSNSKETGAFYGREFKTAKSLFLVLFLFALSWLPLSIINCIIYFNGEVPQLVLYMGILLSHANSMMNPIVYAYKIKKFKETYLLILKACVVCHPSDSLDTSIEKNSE
# Procedure, shortened: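 Membranes (50 µg protein/assay) in 50 mM Tris-HCl, 10 mM MgCl2, 1 mM EDTA, pH 7.4, incubated 120 min at 4 °C with [³H]MRE3008F20 and at least 6–8 ligand concentrations. Nonspecific binding defined with 1 µM MRE 3008F20. Glass fiber filtration and counting. Ki via Cheng-Prusoff; n = 3–6.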
# Adenosine receptor A2a = Adenosine receptor A2a (Homo sapiens, UniProt P29274); assay: Displacement of [3H]ZM-241385 from human adenosine A2A receptor expressed in CHO cells
# Adenosine receptor A2a, sequence (P29274 whole entry): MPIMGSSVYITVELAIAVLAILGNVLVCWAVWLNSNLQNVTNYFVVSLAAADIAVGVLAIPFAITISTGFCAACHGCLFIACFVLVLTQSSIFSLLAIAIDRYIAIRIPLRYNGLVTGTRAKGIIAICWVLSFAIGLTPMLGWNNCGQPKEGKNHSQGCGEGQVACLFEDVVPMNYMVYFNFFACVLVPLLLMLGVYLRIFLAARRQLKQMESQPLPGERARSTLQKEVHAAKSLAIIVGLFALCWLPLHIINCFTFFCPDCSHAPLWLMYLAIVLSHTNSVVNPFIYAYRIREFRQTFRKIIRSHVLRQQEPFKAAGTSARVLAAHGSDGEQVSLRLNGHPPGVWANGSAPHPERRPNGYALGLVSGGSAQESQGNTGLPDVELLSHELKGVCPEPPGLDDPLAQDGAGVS
# Procedure, shortened: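 Membranes (50 µg protein/assay) in 50 mM Tris-HCl, 10 mM MgCl2, pH 7.4, incubated 60 min at 4 °C with [³H]ZM241385 and at least 6–8 concentrations of compound. Nonspecific binding defined with 1 µM ZM 241385. GF/B filtration and counting. Ki by Cheng-Prusoff; n = 3–6.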
# Adenosine receptor A1 = target: T2, Adenosine receptor A1 (Homo sapiens, UniProt P30542); assay: Displacement of [3H]DPCPX from human adenosine A1 receptor expressed in CHO cells
# T2 sequence (P30542 whole entry): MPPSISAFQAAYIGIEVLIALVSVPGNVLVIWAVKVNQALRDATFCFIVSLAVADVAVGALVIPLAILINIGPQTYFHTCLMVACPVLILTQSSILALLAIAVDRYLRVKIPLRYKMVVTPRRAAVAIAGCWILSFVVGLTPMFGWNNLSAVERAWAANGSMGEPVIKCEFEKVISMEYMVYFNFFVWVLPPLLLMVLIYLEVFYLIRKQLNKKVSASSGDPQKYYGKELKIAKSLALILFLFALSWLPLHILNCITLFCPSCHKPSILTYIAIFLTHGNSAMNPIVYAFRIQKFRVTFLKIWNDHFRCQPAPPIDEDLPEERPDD
# Adenosine receptor A2b = target: T3, Adenosine receptor A2b (Homo sapiens, UniProt P29275); assay: Displacement of [3H]MRE2029F20 from human adenosine A2B receptor expressed in HEK293 cells
# T3 sequence (P29275 whole entry): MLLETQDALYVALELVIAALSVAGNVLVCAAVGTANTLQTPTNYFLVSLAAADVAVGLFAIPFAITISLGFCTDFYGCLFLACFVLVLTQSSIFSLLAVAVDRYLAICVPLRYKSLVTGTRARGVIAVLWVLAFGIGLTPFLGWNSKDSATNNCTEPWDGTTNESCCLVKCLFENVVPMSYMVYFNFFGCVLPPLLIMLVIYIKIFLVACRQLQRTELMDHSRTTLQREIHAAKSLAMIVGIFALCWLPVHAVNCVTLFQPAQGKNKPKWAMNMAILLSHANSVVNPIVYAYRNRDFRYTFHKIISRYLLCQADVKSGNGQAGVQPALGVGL
# Procedure, shortened: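 Membranes (50 µg protein/assay) in 50 mM Tris-HCl, 10 mM MgCl2, 1 mM EDTA, pH 7.4, incubated 120 min at 4 °C with [³H]MRE2029F20 and at least 6–8 compound concentrations. Nonspecific binding defined with 1 µM MRE 2029F20. GF/B filtration, scintillation counting. Ki via Cheng-Prusoff; n = 3–6.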
Structure (SMILES),Ki (Adenosine receptor A3) [nM],Ki (Adenosine receptor A2a) [nM],Ki (Adenosine receptor A1) [nM],Ki (Adenosine receptor A2b) [nM]
CCCn1c(=O)c2[nH]c(-c3cc(C)n(CC(=O)Nc4ccc(OC)c(OC)c4)n3)nc2n(CCC)c1=O,> 1000,,,
CCCn1c(=O)c2[nH]c(-c3cc(C)n(CC(=O)Nc4ccc(N(C)C)cc4)n3)nc2n(CCC)c1=O,> 1000,,,> 1000
CCCn1c(=O)c2[nH]c(-c3cc(C)n(CC(=O)Nc4ccc(OC)cc4)n3)nc2n(CCC)c1=O,> 1000,,,
CCCn1c(=O)c2[nH]c(-c3cc(C)n(CC(=O)Nc4ccccc4)n3)nc2n(CCC)c1=O,> 1000,,,
CCCn1c(=O)c2[nH]c(-c3cc(C)n(CC(=O)Nc4cccc5ccccc45)n3)nc2n(CCC)c1=O,> 1000,,,> 1000
CCCn1c(=O)c2[nH]c(-c3cc(C)n(CC(=O)Nc4cccc(Cl)c4)n3)nc2n(CCC)c1=O,> 1000,,,
CCCn1c(=O)c2[nH]c(-c3cc(C)n(CC(=O)Nc4ccc(Cl)c(Cl)c4)n3)nc2n(CCC)c1=O,> 1000,,,
CCCn1c(=O)c2[nH]c(-c3cc(C)n(CC(=O)Nc4cccc(OC)c4)n3)nc2n(CCC)c1=O,> 1000,,,
CCCn1c(=O)c2[nH]c(-c3cc(C)n(CC(=O)Nc4ccc(C)c(C)c4)n3)nc2n(CCC)c1=O,> 1000,,,
CCCn1c(=O)c2[nH]c(-c3cc(C)n(CC(=O)Nc4ccc(F)cc4)n3)nc2n(CCC)c1=O,> 1000,,,
CCCn1c(=O)c2[nH]c(-c3cc(OCC(=O)Nc4ccc(OC)c(OC)c4)nn3C)nc2n(CCC)c1=O,> 1000,> 1000,> 1000,
CCCn1c(=O)c2[nH]c(-c3cc(C)n(CC(=O)Nc4ccc(C)cc4)n3)nc2n(CCC)c1=O,> 1000,,,
CCCn1c(=O)c2[nH]c(-c3cc(C)n(CC(=O)Nc4ccc(Br)cc4)n3)nc2n(CCC)c1=O,> 1000,> 1000,> 1000,

# More lines, now with the values ahead:
Ki (Adenosine receptor A3) [nM],Ki (Adenosine receptor A2a) [nM],Ki (Adenosine receptor A1) [nM],Ki (Adenosine receptor A2b) [nM],Structure (SMILES)
> 1000,,,,CCCn1c(=O)c2[nH]c(-c3nn(CC(=O)Nc4ccc(Cl)cc4)c(C)c3Br)nc2n(CCC)c1=O
> 1000,,,,CCCn1c(=O)c2[nH]c(-c3ccn(CC(=O)Nc4ccc(Cl)cc4)n3)nc2n(CCC)c1=O
> 1000,> 1000,> 1000,,CCCn1c(=O)c2[nH]c(-c3cc(C)n(CC(=O)Nc4ccc(Cl)cc4)n3)nc2n(CCC)c1=O
> 1000,,,,CCCn1c(=O)c2[nH]c(-c3cc(C)n(CC(=O)Nc4ccc(I)cc4)n3)nc2n(CCC)c1=O
> 1000,,,> 1000,CCCn1c(=O)c2[nH]c(-c3cc(CC)n(CC(=O)Nc4ccc(Cl)cc4)n3)nc2n(CCC)c1=O
> 1000,,,> 1000,CCCn1c(=O)c2[nH]c(-c3nn(CC(=O)Nc4ccc(Cl)cc4)c(C)c3I)nc2n(CCC)c1=O
> 1000,,,,CCCn1c(=O)c2[nH]c(-c3nn(CC(=O)Nc4ccc(Cl)cc4)c(C)c3Cl)nc2n(CCC)c1=O
